# TCR CD3 inh: blocks the human TCR-CD3 interaction; TAMRA-labeled TCR probe fluorescence, biochemical; inhibition, % at 9.4 µM; 360,000 compounds, 0.37% hits; AID 651800; in the data active = inhibition above about 19%;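 also: recombinant mutant TCR 2C K166C tagged with TAMRA read by polarization; 0% = receptor in buffer alone and 100% = receptor with positive control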
# TDP2 inh: TDP2 (human) inhibition, absorbance primary screen; inhibition, % at 12.8 µM; O95551; AID 720702; recombinant TDP2, T5PNP hydrolysis, p-nitrophenol absorbance 415 nm; 370,000 compounds, 0.34% hits;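 active = inhibition above the mean of all tested compounds plus 3 SD, set per campaign, cut at about 25% in these data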;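 also: 0% = DMSO with enzyme and 100% = buffer with substrate but no TDP2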
#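 Material: recombinant human TDP2; quantity: TDP2 enzyme at 120 nM final; medium: Tris-HCl pH 7.5 with MgCl2; compound: single concentration, 12.8 µM nominal, with 1% DMSO; incubation: 2 h enzyme incubation at 37 °C; signal: epi absorbance; measure: percent inhibition; benchmarks: high control without enzyme, low control DMSO plus TDP2; repeats: singlicate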
# PAD4 FP inh: blocks human protein arginine deiminase 4; inhibition, % at 6.36 µM; recombinant PAD4, RCA probe fluorescence polarization; 330,000 compounds, 0.41% hits; Q9UM07;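 active = percent inhibition above a cutoff equal to the mean of all tested compounds plus 3 SD, cut at about 15% in these data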;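 also: 0% = PAD4 with RCA probe and DMSO and 100% = probe without PAD4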
# Target sequence (Q9UM07 whole entry, looked up): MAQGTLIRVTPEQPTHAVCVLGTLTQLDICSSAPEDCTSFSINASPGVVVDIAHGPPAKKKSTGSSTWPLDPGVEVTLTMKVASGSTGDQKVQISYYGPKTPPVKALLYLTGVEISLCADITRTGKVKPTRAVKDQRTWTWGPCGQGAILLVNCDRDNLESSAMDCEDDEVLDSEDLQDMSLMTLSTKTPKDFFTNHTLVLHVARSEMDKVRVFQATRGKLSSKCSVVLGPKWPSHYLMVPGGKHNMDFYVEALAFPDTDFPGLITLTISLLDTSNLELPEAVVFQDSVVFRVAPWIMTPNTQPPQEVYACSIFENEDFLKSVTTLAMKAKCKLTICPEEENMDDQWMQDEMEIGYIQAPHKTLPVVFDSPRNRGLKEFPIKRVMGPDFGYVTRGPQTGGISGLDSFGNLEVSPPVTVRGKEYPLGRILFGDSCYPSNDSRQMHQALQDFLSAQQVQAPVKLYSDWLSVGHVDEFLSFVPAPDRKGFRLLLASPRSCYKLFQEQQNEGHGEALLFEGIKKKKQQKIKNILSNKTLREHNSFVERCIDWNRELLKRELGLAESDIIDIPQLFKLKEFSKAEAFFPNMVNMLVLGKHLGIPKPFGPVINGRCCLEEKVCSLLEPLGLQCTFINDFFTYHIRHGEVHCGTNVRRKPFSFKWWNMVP
# SIAE inh: inhibitors of human sialic acid acetylesterase SIAE; SIAE FP-Rh probe binding, fluorescence polarization; inhibition, % at 9.66 µM; 370,000 compounds, 0.69% hits; AID 1053197; Q9HAT2;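 active = inhibition above a cutoff: mean of compounds within the control limits plus 3 SD of those, cut at about 17% in these data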;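 also: 0% = plate median of compound wells and 100% = probe without SIAE protein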
# GSTO1 inh: counter-screen for RBBP9 inhibitors: inhibitors of human GSTO1. P78417. recombinant GSTO1, activity-based probe fluorescence polarization. inhibition, % at 5.96 µM. 300,000 compounds, 1.1% hits;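 active = inhibition above the campaign mean inhibition plus 3 SD, cut at about 35% in these data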;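 also: 0% = GSTO1-1 with DMSO and 100% = wells lacking GSTO1-1 enzyme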
# Apaf1 inhib: human Apaf-1 inhibition | O14727 | reconstituted apoptosome caspase-3 activity, DEVD-Rh110 fluorescence | inhibition, % at 20 µM | 330,000 compounds, 0.71% hits; active = inhibition of at least 40% at 20 µM;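 also: plate controls were DMSO wells for no effect and DEVD-CHO caspase inhibitor wells for full effect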
#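 Material: biochemical Apaf-1 apoptosome reconstitution. Medium: Hepes buffer, pH 7.5. Also added: cytochrome c activation, bis-DEVD rhodamine 110 substrate. Timing: 30 min compound preincubation, 50 min activation, room temperature. Measured by: rhodamine 110 fluorescence at Ex 480/Em 540 nm.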
# Apaf-1 inh conf2: Apaf-1 inhibition, single-dose confirmed; AID 504614; inhibition, % at 20 µM; 1,800 compounds, 25% hits; shares compounds with Apaf1 inhib; reconstituted apoptosome, caspase-3 DEVD-Rh110 fluorescence;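 active = mean inhibition of at least 40% at 20 µM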;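 also: plate controls were DMSO wells for no effect and DEVD-CHO caspase inhibitor control wells for full effect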
# Rh110 interf inh: Rh110 signal interference in Apaf-1 inhibitor counter-screen | shares compounds with Apaf1 inhib | Rh110 fluorescence interference, quenched caspase reaction | activation (fluorescence interference), % at 20 µM | 1,800 tested, under 10 active;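 active = signal rise of 40% or more at 20 µM, treated as a fluorescence artifact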
# Fluor interf inh: counter-screen for Apaf-1 inhibitors: fluorescence interference, dose response | fluorescence interference counterscreen, Apaf-1 assay format | IC50, µM | shares compounds with Apaf1 inhib | 460 tested, under 10 active; call rule not given here
# Active calls of the source: *; · = not tested or not shown; ! = a repeat was not active. Hits are enriched below; roughly 2.4% of the tested compounds scored in any of these assays.
SMILES,TCR CD3 inh,TDP2 inh,PAD4 FP inh,SIAE inh,GSTO1 inh,Apaf1 inhib,Apaf-1 inh conf2,Rh110 interf inh,others
CCCCCCC(=O)N(O)C1CC(=O)N(c2ccc(Br)cc2)C1=O (stereo not given),-13.7,17.7,-7.1,-4.2,-5.5,-6.4,·,·,
CCCN1CCC(NC(=S)Nc2ccc(S(N)(=O)=O)cc2)CC1,0.6,0.2,-1.0,2.0,5.4,6.3,·,·,
CCOc1ccccc1N1CCN(C(=O)c2ccccc2)CC1,6.2,-4.6,3.7,7.8,10.0,7.0,·,·,
Cc1ccc(Nc2c(-c3ccccn3)nc3cccc(C)n23)cc1,-8.3,-37.0,-1.1,-0.8,11.6,-5.6,·,·,
COCCCC/C(=N\OCCN)c1ccc(C(F)(F)F)cc1,-0.2,1.6,-5.1,-3.4,1.0,99.0*!,2.7,-2.7,
O=C(COC(=O)c1ccc([N+](=O)[O-])s1)NNC(=O)c1ccccc1,·,·,12.1,·,·,40.9*,37.0,-2.4,
CCc1cccc(C)c1NC(=S)NCc1ccc2c(c1)cc(C)n2C,10.7,5.8,1.7,3.6,-2.8,54.6*,21.3,6.1,
COc1ccccc1/C=N/NC(=O)c1ccc(C)nc1,4.9,10.3,-3.9,4.2,1.9,-18.9,·,·,
O=c1[nH]c(C2CCN(S(=O)(=O)c3ccc(C(F)(F)F)cc3)CC2)nc2c1nnn2Cc1ccc(F)cc1,4.5,13.9,5.6,-7.0,-9.1,41.2*,29.9,-9.6,
CC1CCN(CCc2nc3cc(NC(=O)COc4ccccc4)ccc3n2C)CC1,-6.7,3.8,2.2,-3.6,-0.4,52.4*,18.7,-1.2,
COCC(=O)Nc1nnc(Cc2ccc(OC)cc2)s1,-4.5,5.0,-4.0,0.0,-5.0,-1.2,·,·,
CN(C)C=Nc1ccc2nc3c(cc2c1)[nH]c1ccccc13,0.1,3.3,-8.6,-8.3,25.5,46.4*,44.1*,-1.8,Fluor interf inh=>100
Cc1[nH]c2ccc(OCc3ccccc3)cc2c1CCN1C(=O)OC(C)(C)C1(C)O (stereo not given),-2.4,-5.3,6.2,4.2,4.0,11.6,·,·,
O=C(CN1CCOCC1)N1CCCc2ccccc21,-1.3,10.9,-0.5,6.2,2.8,-6.9,·,·,
C/C(=N\NC(=O)CC#N)c1cc2ccc(O)cc2oc1=O,9.7,5.4,-4.3,4.0,17.9,-3.3,·,·,
CC(=O)Nc1ccc(S(=O)(=O)NCCS(=O)(=O)N2CCN(c3ccccc3F)CC2)cc1,-5.2,-2.5,-1.4,2.3,8.2,-2.1,·,·,
COC(=O)c1ccc(=O)n(-c2ccc(OC)cc2)c1,-2.6,-3.9,2.2,2.2,7.9,-5.0,·,·,
CCCCCc1cc(=O)oc2c(C(CCN3CCCC3)c3cc(OC)c(OC)c(OC)c3)c(OC)cc(OC)c12 (stereo not given),0.5,0.5,-0.6,-4.2,2.6,49.7*,24.4,6.7,
CCC[C@@H](CN1CCC[C@H]1CN1C(N)=NC[C@H]1CC(C)C)N1C[C@@H](Cc2ccccc2)N(CCCC2CCCC2)C1=N,2.0,-7.4,-4.3,15.0,·,59.0*,15.4,9.4,
COc1ccc(Br)cc1C1CC(=O)N2CN(Cc3ccccc3)CSC2=C1C#N (stereo not given),5.8,-4.1,-1.0,-1.6,-4.9,77.9*,19.6,0.0,
Cc1nnc(N=c2ssnc2Cl)o1,4.0,11.7,-4.3,10.3,·,50.0*,56.6*,4.8,Fluor interf inh=>100
CC(=O)NC1N=C(C)N(c2ccccc2)C1=O (stereo not given),0.1,15.3,-18.3,3.8,18.3,70.5*,9.3,-2.7,
CC(C)N(Cc1cc2ccccc2[nH]c1=O)C(=O)C1CCCCC1,0.2,-11.4,-5.7,-3.4,-7.9,57.3*,65.1*,5.8,Fluor interf inh=>100
CN(CC(=O)Nc1cccc(F)c1)C(=O)CCCc1cccs1,-1.4,-13.9,-5.8,3.0,4.9,6.5,·,·,
CC1CCCC(NC(=O)CN2C(=O)COc3ccccc32)C1C (stereo not given),-0.9,-0.8,-0.7,-3.2,-5.2,-11.0,·,·,
SMILES,TCR CD3 inh,TDP2 inh,PAD4 FP inh,SIAE inh,GSTO1 inh,Apaf1 inhib,Apaf-1 inh conf2,Rh110 interf inh,others
COCCn1c(SCC(=O)NNC(=O)c2cc(Cl)ccc2OC)nnc1-c1ccncc1,7.3,2.4,-0.3,0.8,·,48.7*,36.5,11.4,
COc1cccc(-c2sc3cc(OC)c(OC)cc3c2-c2ccc(OCCN3CCCCC3)cc2)c1,·,·,-2.0,·,·,66.4*,10.0,14.6,
CC1(C(=O)Nc2cccc3ccccc23)CC1(Br)Br (stereo not given),-9.8,5.3,0.3,-2.3,15.9,56.2*,15.9,3.8,
O=C(NCCc1ccccc1F)c1ccc(Sc2ccccc2Cl)c([N+](=O)[O-])c1,·,8.6,·,-3.0,·,·,·,·,
O=C(CNS(=O)(=O)c1cccc(Cl)c1)OCc1csc(-c2ccccc2)n1,-4.7,-5.3,5.2,-3.5,6.2,22.0,·,·,
CCCCn1c(N)c(N(Cc2ccccc2OC)C(=O)CCSC)c(=O)[nH]c1=O,1.6,0.1,·,-2.9,·,6.3,·,·,
CCOC(=O)CC(=O)CSc1nc2c(sc(=S)n2-c2ccc(C)c(C)c2)c(=O)[nH]1,0.4,11.1,-2.3,-2.4,9.2,11.3,·,·,
CCCCn1c(=O)[nH]c(=O)c2c1nc(-c1ccc(-c3ccccc3)cc1)n2C,5.5,12.1,-1.9,3.4,-5.5,22.2,·,·,
O=P(CCCCCCCCCP(=O)(c1ccccc1)c1ccccc1)(c1ccccc1)c1ccccc1,-1.5,-6.4,-1.0,-0.7,-4.7,52.8*,29.7,1.4,
O=C(CN(c1ccc2c(c1)OCCO2)S(=O)(=O)c1ccccc1)NCc1ccco1,3.6,2.2,-0.5,-2.2,1.3,2.5,·,·,
COC(=O)C1=C(C)N(Cc2ccccc2)C(=NCc2cc(OC)c(OC)c(OC)c2)N[C@H]1c1ccc(Br)cc1,·,·,-0.9,·,·,54.5*,10.6,7.4,
CCC(=O)Nc1c(S(=O)(=O)c2ccc(C)cc2)c2nc3ccccc3nc2n1C(C)c1ccccc1 (stereo not given),-6.4,-2.2,-4.8,-12.5,0.6,44.4*,15.4,3.9,
COc1ccc2ccccc2c1/C=N\NC(=O)c1cccnc1,1.2,5.0,2.6,-11.8,6.6,7.5,·,·,
COc1cc(OC)c2c(-c3cccc(-c4ccc(CO)cc4)c3)cc(=O)oc2c1,·,·,-4.3,·,·,42.3*,36.1,2.5,
CC(CC1C(C#N)=C(N)SC(N)=C1C#N)c1ccccc1 (stereo not given),-13.4,-6.9,-14.1,-4.0,-53.4,6.9,·,·,
Cc1ccc(-c2nn3c(C)nnc3c3ccccc23)cc1S(=O)(=O)NCCO,-4.1,-16.5,0.6,-2.5,5.7,20.5,·,·,

# Compound activity from PubChem.
